Laboratory results reported in ChEMBL document CHEMBL4130603, “Anti-inflammatory Grayanane Diterpenoids from the Leaves of Rhododendron molle” (J Nat Prod, 2018).

Legend:
RAW264.7 [1] = experiment: Antiinflammatory activity in mouse RAW264.7 cells assessed as inhibition of LPS-induced nitric oxide production by griess assay; type: functional, cell-based
How it was run: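 RAW 264.7 mouse macrophages induced with LPS; NO production measured over five test concentrations to derive IC50; means ± SD, n = 3; dexamethasone positive control.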

RAW264.7 [2] = experiment: Cytotoxicity against mouse RAW264.7 cells at 200 uM measured in presence of LPS by MTT assay; type: cell-based; conditions: raw264.7, 200 µM
How it was run: (§1)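 MTT viability of RAW 264.7 mouse macrophages exposed to compound at 200 μM, with or without 1 μg/mL LPS; reported as cell survival rate (%).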

RAW264.7 [3] = experiment: Cytotoxicity against mouse RAW264.7 cells at 200 uM measured in absence of LPS by MTT assay; type: cell-based; conditions: raw264.7, 200 µM; how it was run: as §1
RAW264.7 [4] = experiment: Antiinflammatory activity in mouse RAW264.7 cells assessed as inhibition of LPS-induced nitric oxide production at 40 uM by griess assay relative to control; type: functional
How it was run: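 LPS-stimulated RAW 264.7 mouse macrophages; nitric oxide production measured; single-concentration screen of inhibition relative to control. Dexamethasone as positive control.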

[5] = Cytotoxicity against mouse RAW264.7 cells assessed as survival rate at 200 uM measured in presence of LPS by MTT assay relative to control; type: cell-based; conditions: read-out: Survival
How it was run: (§2)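 RAW 264.7 mouse macrophages treated with compound at 200 μM, with or without 1 μg/mL LPS. Viability read by MTT and expressed as survival rate (%). Values are means ± SD, n = 3.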

[6] = Cytotoxicity against mouse RAW264.7 cells assessed as survival rate at 200 uM measured in absence of LPS by MTT assay relative to control; type: cell-based; conditions: read-out: Survival; how it was run: as §2

| SMILES | IC50 (RAW264.7 [1]) | Activity (RAW264.7 [2]) | Activity (RAW264.7 [3]) | inhibition at 40 µM (RAW264.7 [4]) | viability at 200 µM [5] | viability at 200 µM [6] |
| --- | --- | --- | --- | --- | --- | --- |
| C=C1[C@@H]2[C@@H](OC)[C@H](O)C(C)(C)[C@@]2(O)[C@H](OC(C)=O)C[C@]23C[C@@](C)(O)[C@H](CC[C@@H]12)[C@H]3O | > 40 µM | Non-Toxic | Non-Toxic | – | – | – |
| C=C1[C@@H]2CC[C@@H]3C[C@@]2(C[C@@H](O)[C@@]2(O)[C@H]1C[C@H](O)C2(C)C)C[C@@]3(C)O | 3.5 µM | – | – | > 50% | 93.8% | 96.4% |
| CC(=O)O[C@@H]1C[C@]23C[C@@](C)(O)[C@H](CC[C@H]2[C@@](C)(O)[C@@H]2[C@@H](O)[C@H](O)C(C)(C)[C@@]12O)[C@H]3O | 9.3 µM | – | – | > 50% | 99.8% | 98.8% |
| CC(=O)O[C@@H]1C[C@@]23C[C@]4(C)O[C@@H](C[C@@H]4[C@H]2O)[C@H]3[C@@](C)(O)C2[C@@H]3O[C@@H]3C(C)(C)[C@]21O (stereo partly specified) | > 40 µM | Non-Toxic | Non-Toxic | – | – | – |
| C=C1[C@@H]2CC[C@@H]3C[C@@]2(C[C@@H](O)[C@@]2(O)[C@H]1C[C@H](O)[C@]2(C)CO)C[C@@]3(C)O | > 40 µM | Non-Toxic | Non-Toxic | – | – | – |
| CC(=O)O[C@@H]1C[C@]23C=C(C)[C@H](CC[C@H]2[C@@](C)(O)[C@@H]2[C@@H]4O[C@@H]4C(C)(C)[C@@]12O)[C@H]3O | > 40 µM | Non-Toxic | Non-Toxic | – | – | – |
| CO[C@@H]1[C@H]2C(C)=C3CC[C@@H]4[C@@H](O)[C@@]3(C[C@@H](OC(C)=O)[C@]2(O)C(C)(C)[C@H]1O)C[C@@]4(C)O | > 40 µM | Non-Toxic | Non-Toxic | – | – | – |
| CO[C@@H]1[C@H]2[C@@H](C)[C@]34CC[C@H]5C(C)=C[C@]3(C[C@@H](OC(C)=O)[C@]2(O4)C(C)(C)[C@H]1O)[C@@H]5O | > 40 µM | Non-Toxic | Non-Toxic | – | – | – |
| CC(=O)O[C@@H]1C[C@]23C[C@@](C)(O)[C@H](CC[C@H]2[C@@](C)(O)[C@@H]2C[C@H](O)C(C)(C)[C@@]12O)[C@H]3O | > 40 µM | Non-Toxic | Non-Toxic | – | – | – |
| CC1(C)[C@@H](O)[C@H](O)[C@H]2[C@](C)(O)[C@@H]3CC[C@@H]4[C@@H](O)[C@@]3(C[C@@H](O)[C@@]21O)C[C@@]4(C)O | 8 µM | – | – | > 50% | 90.4% | 97% |
| C[C@@H]1C[C@H]2[C@@H]3CCC4=CC(=O)C=C[C@]4(C)[C@@]3(F)[C@@H](O)C[C@]2(C)[C@@]1(O)C(=O)CO [DEXAMETHASONE] | 0.8 µM | – | – | – | 97.1% | 97.7% |
| CO[C@H]1[C@H](O)C(C)(C)[C@@]2(O)[C@H](OC(C)=O)C[C@]34C[C@@](C)(O)[C@H](CC[C@H]3[C@@](C)(O)[C@H]12)[C@H]4O | 4.6 µM | – | – | > 50% | 97.3% | 98.3% |
| C=C1[C@@H]2[C@@H]3O[C@@H]3C(C)(C)[C@@]2(O)[C@H](O)C[C@]23C[C@@](C)(O)[C@H](CC[C@@H]12)[C@H]3O | 35.4 µM | – | – | > 50% | 92% | 90.3% |
| CC1(C)[C@H]2O[C@H]2[C@H]2[C@](C)(O)[C@@H]3CC[C@@H]4[C@@H](O)[C@@]3(C[C@@H](O)[C@@]21O)C[C@@]4(C)O | 7 µM | – | – | > 50% | 98.4% | 96.5% |
| C=C1[C@@H]2CC[C@@H]3[C@@H](O)[C@@]2(C[C@@H](O)[C@@]2(O)[C@H]1C[C@H](O)C2(C)C)C[C@@]3(C)O | > 40 µM | Non-Toxic | Non-Toxic | – | – | – |
| C=C1[C@@H]2[C@@H](O)[C@H](O)C(C)(C)[C@@]2(O)[C@H](O)C[C@]23C[C@@](C)(O)[C@H](CC[C@@H]12)[C@H]3O | 8.1 µM | – | – | > 50% | 97.5% | 98.1% |
| CC(=O)O[C@@H]1C[C@]23C[C@@](C)(OC(C)=O)[C@H](CC[C@H]2[C@@](C)(O)[C@@H]2[C@@H]4O[C@@H]4C(C)(C)[C@@]12O)[C@H]3O | 10.1 µM | – | – | > 50% | 99.7% | 98.9% |
| C=C1[C@@H]2[C@@H](O)[C@H](O)C(C)(C)[C@@]2(O)[C@H](OC(C)=O)C[C@]23C[C@@](C)(O)[C@H](CC[C@@H]12)[C@H]3O | > 40 µM | Non-Toxic | Non-Toxic | – | – | – |
| CO[C@H]1[C@H](O)C(C)(C)[C@@]2(O)[C@H](OC(C)=O)C[C@]34C[C@@](C)(O)[C@H](CC[C@H]3[C@@](C)(O)[C@H]12)[C@H]4O[C@H]1[C@H](O)C(C)(C)[C@@]2(O)[C@H](OC(C)=O)C[C@]34C[C@@](C)(O)[C@H](CC[C@H]3[C@@](C)(O)[C@H]12)[C@H]4O | > 40 µM | Non-Toxic | Non-Toxic | – | – | – |
| C=C1[C@@H]2CC[C@@H]3C[C@@]2(C[C@@H](OC(C)=O)[C@@]2(O)[C@H]1C[C@H](O)C2(C)C)C[C@@]3(C)O | > 40 µM | Non-Toxic | Non-Toxic | – | – | – |
| C=C1C[C@@]23C[C@@H](OC(C)=O)[C@@]4(O)[C@@H]([C@@H](O)[C@H](O)C4(C)C)[C@](C)(O)[C@@H]2CC[C@@H]1[C@H]3O | > 40 µM | Non-Toxic | Non-Toxic | – | – | – |
| CO[C@H]1[C@H](O)C(C)(C)[C@@]2(O)[C@H](O)C[C@]34C[C@@](C)(O)[C@H](CC[C@H]3[C@@](C)(O)[C@H]12)[C@H]4O | > 40 µM | Non-Toxic | Non-Toxic | – | – | – |
| C=C1[C@@H]2[C@@H](OC)[C@H](O)C(C)(C)[C@@]2(O)[C@H](O)C[C@]23C[C@@](C)(O)[C@H](CC[C@@H]12)[C@H]3O | > 40 µM | Non-Toxic | Non-Toxic | – | – | – |
| CC(=O)O[C@@H]1C[C@]23C[C@@](C)(O)[C@H](CC[C@H]2[C@@](C)(O)[C@@H]2[C@@H](Cl)[C@H](O)C(C)(C)[C@@]12O)[C@H]3O | 5.8 µM | – | – | > 50% | 95.2% | 99.3% |
| CC(=O)O[C@@H]1[C@H]2CC[C@H]3[C@@](C)(O)[C@@H]4[C@@H](O)[C@H](O)C(C)(C)[C@@]4(O)[C@H](OC(C)=O)C[C@@]13C[C@@]2(C)O | 10.3 µM | – | – | > 50% | 93.9% | 97.4% |
| C=C1[C@@H]2[C@@H](O)[C@H](O)C(C)(C)[C@@]2(O)[C@H](OC(C)=O)C[C@]23C=C(C)[C@H](CC[C@@H]12)[C@H]3O | > 40 µM | Non-Toxic | Non-Toxic | – | – | – |
| C=C1C[C@@]23C[C@@H](O)[C@@]4(O)C([C@@H]5O[C@@H]5C4(C)C)[C@](C)(O)[C@@H]2CC[C@@H]1[C@H]3O (stereo partly specified) | > 40 µM | Non-Toxic | Non-Toxic | – | – | – |
| CC(=O)O[C@@H]1[C@H]2CC[C@H]3[C@@](C)(O)[C@@H]4[C@@H]5O[C@@H]5C(C)(C)[C@@]4(O)[C@H](O)C[C@@]13C[C@@]2(C)O | > 40 µM | Non-Toxic | Non-Toxic | – | – | – |
| CO[C@H]1[C@H](O)C(C)(C)[C@@]2(O)[C@H](OC(C)=O)C[C@]34C[C@@](C)(O)[C@H](CC[C@H]3[C@@](C)(O)[C@H]12)[C@H]4OC(C)=O | > 40 µM | Non-Toxic | Non-Toxic | – | – | – |
| CC(=O)O[C@@H]1C[C@]23C[C@@](C)(O)[C@H](CC[C@H]2[C@@](C)(O)[C@@H]2[C@@H]4O[C@@H]4C(C)(C)[C@@]12O)[C@H]3O | 2.8 µM | – | – | > 50% | 93.6% | 101% |
